Shown is part of a subset that was picked to be rich in hits.
Tb MetRS inh: T. brucei MetRS inhibitors, primary screen, biochemical, luminescence; methionyl-tRNA synthetase (Trypanosoma brucei brucei); inhibition, % at 11.9 µM; 360,000 compounds, 0.4% hits; purified T. brucei MetRS, ATP depletion, Kinase-Glo luminescence;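 active means inhibition above a per-plate cutoff of the control wells' mean inhibition plus 3 SD, cut at about 5.5% in these data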;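 further: 0% = DMSO wells median and 100% = median of wells with control inhibitor compound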
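Test system: purified T. brucei MetRS enzyme. Also added: ATP, methionine and E. coli bulk tRNA substrates. Compound: 11.9 µM single point. Schedule: 15 min enzyme-compound preincubation, 2 h reaction, 10 min detection, 25 °C. Signal: luciferase luminescence of residual ATP, Kinase-Glo. Evaluation: percent inhibition versus plate control medians. Controls: DMSO wells, low control.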
CHOP UPR activ: activators of apoptotic CHOP UPR arm, primary screen, cell-based, CHO-CHOP luciferase reporter, luminescence, uHTS | UPR activation; percent of tunicamycin response over DMSO baseline | activation, % at 10 µM | 330,000 compounds, 0.34% hits;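 active means at 10 µM dose, activation of 40% or more, normalized to positive control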;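 further: 100% = tunicamycin at 10 µg/mL and 0% = DMSO alone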
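Material: CHO-CHOP cells, stable luciferase reporter of PERK-eIF2a-CHOP signalling; quantity: 500 reporter cells seeded per well; buffer or medium: F12 medium containing 10% fetal bovine serum; compound: one dose, 10 µM in 0.5% DMSO; incubation: 6 h compound treatment, 37 °C; measured by: Steady-Glo luciferase luminescence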
UPR XBP1 act: activators of adaptive XBP1 UPR arm, primary screen, cell-based, CHO-XBP1 luciferase reporter, luminescence, uHTS; IRE1-XBP1 UPR activation; percent of tunicamycin response, DMSO as zero; activation, % at 20 µM; 330,000 compounds, 0.33% hits; AID 463104, 2010;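 active means versus positive control, 20 µM dose yields 30% or more activation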;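 further: 100% = tunicamycin at 10 µg/mL and 0% = DMSO only wells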
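Material: IRE1-XBP1 luciferase reporter CHO line / Quantity: one thousand reporter cells per well / Buffer or medium: F12 with 10% serum / Compound: 20 µM single concentration, DMSO 1% / Times: 6 h treatment, 37 °C / Detection: Steady-Glo luciferase glow luminescence, 10 min after reagent addition / Benchmarks: tunicamycin high, DMSO low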
CHOP inhibitor: inhibitors of CHOP promoter induction, primary screen, cell-based, unfolded protein response, luciferase reporter; CHO-K1 CHOP-promoter luciferase, tunicamycin-induced, 15-18 h; inhibition, % at 10 µM; 220,000 compounds, 3.8% hits; AID 2732, 2010;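 active means compounds that reduced the stress-induced luciferase reporter signal by more than about 70% of percent inhibition, limit read from the data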;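 further: 0% = tunicamycin plus vehicle and 100% = wells without tunicamycin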
V-ATPase pHluor: regulators of yeast V-ATPase proton pumping, primary screen, pHLuorin cytosolic pH fluorescence; S. cerevisiae; response, % at 10 µM; 350,000 compounds, 0.37% hits; AID 504577, 2011; in the data active means response mostly above about 7.3%, no sharp cut-off; inactive means mostly below about 5.4%; further: actives read high
CHOP inh conf: retest of CHOP induction inhibitors, confirmation, cell-based; inhibition, % at 10 µM; 2,100 compounds, 45% hits; shares compounds with CHOP inhibitor; AID 504437, 2011; CHO-CHOP promoter luciferase reporter, tunicamycin-induced, luminescence;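 active means mean of three repeat readings of reporter signal inhibition above a set limit, cut at about 70% in these data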;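 further: 0% = tunicamycin plus vehicle and 100% = wells lacking tunicamycin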
Starred values were filed as active, the others as inactive; . = no result shown.

SMILES	Tb MetRS inh	CHOP UPR activ	UPR XBP1 act	CHOP inhibitor	V-ATPase pHluor	CHOP inh conf
OC(CSc1c(Cl)cccc1Cl)CN1CCN(c2ccccc2F)CC1 (stereo not drawn)	0.4	-0.3	-1.4	97.2*	-1.1	13.8
CCOC(=O)c1oc2ccc(S(=O)(=O)n3nc(-c4ccc(C)cc4)cc3N)cc2c1C	-0.8	0.6	-3.6	97.1*	-2.2	56.1
CCCCc1ccc(Nc2nc(CCC)cc(=O)[nH]2)cc1	-1.3	1.4	1.9	107.3*	-2.8	98.2*
CC(OC(=O)CN(C)S(=O)(=O)c1ccc(Cl)cc1)C(=O)Nc1ncc(Cl)cc1Cl (stereo not drawn)	-0.7	0.3	-1.6	-11.2	-0.5	.
CC1CC(=O)N(CC(=O)Nc2ccccc2F)c2ccccc2S1(=O)=O (stereo not drawn)	-0.3	1.8	-1.9	.	1.0	.
CCc1ccc(CN/C=C/C(=O)c2ccc(Br)cc2)cc1	-0.8	0.0	-2.5	103.6*	0.3	-26.3
COc1ccc(/C=C2\CC/C(=C\c3ccc(OC)c(OC)c3)C2=O)cc1OC	-1.1	3.1	-0.1	30.8	-3.5	.
Cc1c(Cl)cccc1NC(=O)CC1Sc2ccccc2NC1=O (stereo not drawn)	-0.3	-0.3	1.3	1.2	5.2	.
CN(C)CCCn1c(SCC(=O)Nc2nc(-c3cccc(Br)c3)cs2)nc2ccccc2c1=O	-0.3	2.9	8.6	105.6*	-6.5	104.6*
O=C(CSc1n[nH]c(-c2ccco2)n1)Nc1ccccc1F	0.0	2.0	-6.7	.	-0.3	.
CSCCC(NC(=O)c1ccco1)C(=O)NCC1CCCO1 (stereo not drawn)	-0.3	0.4	-0.4	.	0.6	.
CCN(CC)C(=S)Sc1c(-c2ccccc2)c2cc(Cl)ccc2[nH]c1=O	-0.1	-2.5	-2.7	97.3*	-1.2	47.5
O=C(CNc1cccc(C(F)(F)F)c1)N/N=C/c1cccc(Br)c1	1.1	0.2	-1.4	99.0*	6.5	107.7*
O=C(Cc1ccccn1)c1ccc(Cl)cc1	0.0	5.9	3.1	.	1.9	.
C/C(CCc1oc2ccc(Br)cc2c1-c1ccc(C)o1)=N/O	-0.5	-0.7	-1.4	97.3*	-3.8	38.6
CC(C)NC(=O)c1ccccc1NC(=O)/C=C/c1cccc([N+](=O)[O-])c1	1.6	-0.1	26.4	107.4*	1.6	111.2*
COc1ccc(-c2cc(C(F)(F)F)nc(N3CCOCC3)n2)cc1	0.4	-0.4	0.7	64.8	-4.8	.
COc1ccc(-c2cc(C(=O)O)c3c(C)nn(-c4ccccn4)c3n2)cc1	.	4.7	-3.1	8.9	.	.
O=C(CNC(=O)c1ccccc1F)N/N=C/c1ccc2c(c1)OCO2	0.1	3.3	0.6	.	-1.1	.
Cc1cc2c(cc1S(=O)(=O)NCc1ccccc1)n(C)c(=O)c(=O)n2C	-0.1	-1.5	-1.1	.	-2.5	.
CCc1nc2sc3c(c2c(=O)o1)CCCC3	-0.1	-0.9	-3.0	26.5	0.1	.
C=C(C)C1Cc2c(C)nn(-c3cccc4ccccc34)c2C1 (stereo not drawn)	-0.1	-0.5	3.9	101.3*	0.4	31.0
O=C(Nc1ccc(-c2nc3ccccc3s2)cc1)C1=COCCO1	0.0	-6.3	-11.1	103.9*	2.2	92.1*
CCCn1c(=S)[nH]c2cc(C(=O)N3CCc4ccccc4C3)ccc2c1=O	3.0	0.0	1.7	101.9*	-4.9	14.2
COc1ccc(C(=O)NCC(C)(C)N2CCOCC2)cc1S(=O)(=O)N1CCCC1	0.0	-0.9	-2.1	.	2.0	.
SMILES	Tb MetRS inh	CHOP UPR activ	UPR XBP1 act	CHOP inhibitor	V-ATPase pHluor	CHOP inh conf
CCC(C)(C)c1ccc(Oc2ccc(N)cc2)cc1	-1.3	.	.	108.1*	-1.7	125.2*
CCOc1ccc(Cn2c3ccc(OC)cc3c3nc4ccccc4nc32)cc1	0.3	.	.	105.5*	-1.0	-5.1
Cc1cccc(OCC(=O)Nc2ccccc2N2CCCC2)c1C	-0.4	0.7	-3.1	.	6.6	.
O=S(c1ccc2ccccc2c1)c1cnns1 (stereo not drawn)	-0.2	-9.2	-11.1	105.5*	-0.8	3.0
O=C(O)c1ccc(-n2cncn2)c([N+](=O)[O-])c1	0.8	-0.2	-3.1	11.7	-1.2	.
COc1ccc(F)cc1-c1cc(C(=O)NC2CCCCC2)[nH]n1	-0.2	.	.	.	.	.
COc1ccc(N2CCN(C(=O)CSc3nnc4n3C(C)(C)Cc3ccccc3-4)CC2)cc1	-0.4	-1.3	-2.3	31.0	3.1	.
N#Cc1cc(C(=O)c2cc(Cl)ccc2O)cn(-c2ccccc2)c1=O	-1.0	-1.2	-1.8	14.4	-1.1	.
N#CC1=C(N)N2C(=C(C#N)C1c1ccc(Br)cc1)Nc1ccccc12 (stereo not drawn)	.	3.5	9.6	105.5*	.	94.4*
O=C(c1ccccc1)c1cc(Cl)ccc1N1C(=O)C=CC1=O	-0.1	.	.	105.7*	12.5*	-10.3
COCCN(C(=O)c1csnn1)C(C(=O)NC1CCCCC1)c1ccccc1 (stereo not drawn)	0.1	-2.7	2.0	.	2.0	.
COc1ccc(CCN2C(=O)c3[nH]nc(-c4ccccc4O)c3C2c2cccc(Cl)c2)cc1 (stereo not drawn)	-1.1	1.5	5.6	104.4*	2.4	88.0*
CCOc1cc(C(=O)CSc2nnc(CNc3ccc(Cl)cc3)o2)ccc1NC(=O)CC	0.2	-0.5	18.2	105.1*	-0.8	112.4*
COc1ccc(C(=O)Nc2ccccc2C(=O)NC(Cc2c[nH]c3ccccc23)C(=O)O)cc1 (stereo not drawn)	-0.8	-0.6	0.5	11.9	1.6	.
CC1CCN(S(=O)(=O)c2ccc(C(=O)Nc3sccc3C(N)=O)cc2)CC1	-0.4	4.7	0.2	96.5*	1.6	57.9
CC(C)(C)c1ccc(-n2nc(C(N)=O)c(O)cc2=O)cc1	-0.9	1.3	0.3	-3.5	-4.7	.
O=C(CCCCCNc1nc(=S)[nH]c2ccccc12)NCCc1c[nH]c2ccccc12	0.8	-1.6	-0.4	44.1	3.0	.
N#Cc1c(N)n(CCNC(=O)c2ccc(Cl)cc2)c2nc3ccccc3nc12	-1.0	-1.3	-0.3	11.8	1.1	.
O=c1c(-c2ccco2)nc2ccccc2n1C(CCc1ccccc1)c1nc2ccccc2[nH]1 (stereo not drawn)	0.8	.	.	.	.	.
CC(C)COc1ccc(/C(=N/O)c2ccccc2)cc1	-1.4	2.5	1.3	107.4*	3.2	92.5*
O=C(CN1C(=O)/C(=C/c2cccc(Br)c2)SC1=S)Nc1cccnc1	-0.2	-0.8	1.0	0.7	-1.6	.
O=Cc1cccc(OC(=O)c2ccc(Cl)cc2Cl)c1	.	5.0	0.4	100.9*	.	10.2
O=C(c1cccnc1)N1CCN(Cc2cccc(F)c2)CC1	-0.7	-0.8	1.1	-24.9	-1.2	.
Nc1nonc1-c1nc2ccccc2n1Cc1ccc(F)cc1Cl	-1.7	4.1	5.6	100.0*	-0.2	-41.2

Compound activity as filed in PubChem.
